Laboratory results as given in ChEMBL document CHEMBL4699492, “Discovery of Novel Pyrazolo[3,4-b] Pyridine Derivatives with Dual Activities of Vascular Remodeling Inhibition and Vasodilation for the Treatment of Pulmonary Arterial Hypertension” (J Med Chem, 2020).

Experiments:
[1] = target: AMP-activated protein kinase, AMPK (Homo sapiens) (UniProt P54646+O43741+P54619+Q9UGJ0+Q9Y478+Q13131+Q9UGI9); assay: Inhibition of AMPK in TGFbeta-induced HLF1 cells assessed as reduction in cell migration measured after 24 hrs by wound healing assay; type: cell-based; conditions: dose microM 5-10, time 24.0 hrs
Outline: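 Wound-healing assay. 5 × 10^4 cells were seeded per well and grown 24 h to near confluence. The monolayer was scratched with a pipette tip and washed with PBS. Cells were then kept in 1% FBS medium with TGF-β (10 ng/mL) or under hypoxia (1% O2, 5% CO2, 94% N2), alone or with compound. Migration ran 24 h at 37 °C, imaged at 0 and 24 h. Mean ± SD from three independent experiments.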

[2] = system: Pulmonary Artery Smooth Muscle Cells; assay: Stimulation of sGC in HPASMC assessed as increase in intracellular cGMP level at 100 uM measured after 1 hr in absence of PDE5 inhibitor IBMX by cGMP-d2/europium cryptate reagent based HTRF assay relative to control; type: tissue-based; conditions: Homo sapiens
Outline: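 HPASMCs were suspended at 100,000 cells/mL in PBS with 0.2% BSA, with or without 10 µM ODQ. Compounds were added as a 6-point, 10-fold dilution series; the top 2× stock was 200 µM. Incubation was 1 h at room temperature, in triplicate. cGMP-d2 in lysis buffer and europium cryptate were then added for 1 h before HTRF reading. Three independent experiments.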

[3] = Effect on total Smad2/3 level in lungs of Sprague-Dawley rat model of hypoxia-induced pulmonary artery hypertension at 10 mg/kg, po administered daily for 2 weeks by Western blot analysis; type: ADME, organism-based; conditions: in vivo, 336 h
Outline: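 Hypoxic PAH model in male SD rats (160-200 g) kept at 10% O2 for 4 weeks. Oral dosing at 10 mg/kg daily for 14 days, suspended in 0.5% CMC-Na; control and hypoxia groups received vehicle only. Lungs homogenized in RIPA with protease and phosphatase inhibitors. 30 µg protein run on 10% SDS-PAGE, then PVDF blotting, with β-actin as loading reference. Three independent runs.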

[4] = Half life in Sprague-Dawley rat liver microsomes at 1.5 uM preincubated for 5 mins followed by NADPH addition and measured up to 45 mins by LC-MS/MS analysis; type: ADME, Microsome; conditions: time <=50 min
Outline: (§1)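 Liver microsomes (0.75 mg/mL), human or SD rat, in 0.1 M potassium phosphate pH 7.4 with 3.0 mM MgCl2 and 1.5 µM compound, run in duplicate. After 5 min preincubation at 37 °C, reaction started with 3 mM NADPH. Quenched at 0, 5, 15, 30 and 45 min with ice-cold acetonitrile containing internal standard. Ketanserin served as positive control and a no-NADPH buffer incubation as negative control. LC-MS/MS read-out.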

[5] = Half life in human liver microsomes at 1.5 uM preincubated for 5 mins followed by NADPH addition and measured up to 45 mins by LC-MS/MS analysis; type: ADME, Microsome; conditions: time <=50 min; outline: as §1

inhibition [1]: Dose-dependent effect
half-life at 1.5 µM [4]: 0.167 h
half-life at 1.5 µM [5]: 2.08 h
SMILES: Cc1ccccc1COc1nc2c(cc1-c1nc(N)cc(N)n1)c(C)nn2-c1ccccc1
Activity [2]: 5%
Activity [3]: Non-Toxic
